According to ChEMBL document CHEMBL1144753, “Inhibitors of DNA polymerase beta: activity and mechanism” (Bioorg Med Chem, 2008):
Activity calls are given as the source filed them. No cut-off for these calls is given here.

Experiments:
[1] = system: A549; experiment: Effect on DNA polymerase beta expression in human A549 cells at 3 uM after 48 hrs by Western blot analysis; assay type: functional, cell-based
Procedure, shortened: (§1)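 A549 cells grown in Ham's F12K with 10% fetal calf serum, exposed 48 h to compound. Whole-cell extracts prepared by freeze/thaw lysis, cleared at 15,000 × g. Extracts resolved on 15% SDS-PAGE, transferred to PVDF and probed with anti-human pol β antibody. Anti-β-actin served as loading control. HRP anti-goat IgG detection, followed by densitometric quantification.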

[2] = system: A549; experiment: Inhibition of bleomycin-induced unscheduled DNA synthesis in human A549 cells at 3 uM; assay type: functional, cell-based
Procedure, shortened: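 A549 cells (~5×10^5) treated with 10 mM bleomycin for 30 min at 37 °C. Then 10 mM hydroxyurea, 2 mM nicotinamide, 5 µCi [3H]thymidine and inhibitor added, incubated 3 h. Stopped with ice-cold saline. Cells collected and TCA-precipitated on ice 30 min for scintillation counting of incorporated label. Run in triplicate.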

[3] = system: A549; experiment: Cytotoxicity against human A549 cells after 48 hrs by MTT assay; settings: A549, 48 h
[4] = system: A549; experiment: Effect on DNA polymerase beta expression in human A549 cells at 25 uM after 48 hrs by Western blot analysis; assay type: functional, cell-based
Procedure, shortened: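 A549 cells grown at 37 °C, 5% CO2 in Kaighn's F12 with 10% fetal calf serum, exposed 48 h to inhibitor at 25 μM (final DMSO <0.05%). Whole-cell extracts made by freeze/thaw, then resolved on 15% SDS-PAGE and blotted to PVDF. Probed with anti-human pol β antibody, with anti-β-actin as loading control. HRP detection; bands scanned and quantified.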

[5] = system: A549; experiment: Inhibition of bleomycin-induced unscheduled DNA synthesis in human A549 cells at 25 uM; assay type: functional, cell-based
Procedure, shortened: (§2)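 A549 cells (~5×10^5) treated with 10 mM bleomycin for 30 min at 37 °C. DMSO, 10 mM hydroxyurea, 2 mM nicotinamide, 5 μCi [3H]thymidine and inhibitor then added, triplicate flasks per concentration. Incubated 3 h, stopped with ice-cold saline. Cells pelleted and treated with ice-cold 5% TCA for 30 min; incorporated radioactivity read by scintillation counting.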

[6] = target: DNA polymerase beta (Rattus norvegicus) (UniProt P06766); experiment: Inhibition of lyase activity of DNA polymerase beta
[7] = target: DNA polymerase beta (Rattus norvegicus) (UniProt P06766); experiment: Inhibition of polymerase activity of DNA polymerase beta
[8] = system: A549; experiment: Effect on DNA polymerase beta expression in human A549 cells at 6 uM after 48 hrs by Western blot analysis; assay type: functional, cell-based; procedure, shortened: as §1
[9] = system: A549; experiment: Inhibition of bleomycin-induced unscheduled DNA synthesis in human A549 cells at 6 uM; assay type: functional, cell-based; procedure, shortened: as §2

SMILES	Activity [1]	Activity [2]	IC50 [3] [µM]	Activity [4]	Activity [5]	IC50 [6] [µM]	IC50 [7] [µM]	Activity [8]	Activity [9]
C=C(C)[C@@H]1CC[C@]2(C(=O)O)CC[C@]3(C)[C@H](CC[C@@H]4[C@@]5(C)CC[C@H](O)C(C)(C)[C@@H]5CC[C@]43C)[C@@H]12 [BETULINIC ACID]	inactive	Active	6.65						
CC1(C)CC[C@]2(C(=O)O)CC[C@]3(C)C(=CC[C@@H]4[C@@]5(C)CC[C@H](O)C(C)(C)[C@@H]5CC[C@]43C)[C@@H]2C1 [OLEANOLIC_ACID]			> 100	inactive	Active	26.3	25		
CC[C@H](/C=C/[C@@H](C)[C@H]1CC[C@H]2[C@@H]3CC=C4C[C@@H](O)CC[C@]4(C)[C@H]3CC[C@]12C)C(C)C [STIGMASTEROL]			98.2			60.3	> 250	inactive	
O=c1ccc2ccc(Oc3cc4ccc(O)cc4oc3=O)cc2o1 [EDGEWORIN]			80.2					inactive	Active
